Laboratory results reported in publication PMC3566574 (Organic & biomolecular chemistry, 2012).

Key:
LasR [1] = molecular target: T1, LasR (Pseudomonas aeruginosa, UniProt P25084); test: LasR agonism reporter gene assay; assay type: cell-based; settings: 100 μM, normalized to OdDHL at 100 μM (100%); triplicate, error ≤10%
LasR [2] = molecular target: T1, LasR; test: LasR antagonism reporter gene assay; assay type: cell-based; settings: 100 μM against OdDHL at 10 nM; triplicate, error ≤10%
AbaR [3] = test: AbaR agonism reporter gene assay; assay type: cell-based, Acinetobacter baumannii; settings: 100 μM, normalized to OH-dDHL at 100 μM (100%); triplicate, error ±10%
Method in brief: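 Overnight A. baumannii abaI::lacZ culture diluted 1:100 in LB (pH 7.0), added to test compound from DMSO stock (final 100 or 10 μM), incubated statically at 37 °C for 18–24 h. OD600 read; aliquot lysed with Z buffer, CHCl3 and 0.1% SDS; ONPG 20 min at […], stopped with 1 M Na2CO3; A420/A550 converted to Miller units. Triplicate; scaled to 100 μM OH-dDHL (100%).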

AbaR [4] = test: AbaR antagonism reporter gene assay; assay type: cell-based, Acinetobacter baumannii; settings: 100 μM against OH-dDHL at 700 nM; triplicate, error ±10%

T1 sequence (P25084 whole entry): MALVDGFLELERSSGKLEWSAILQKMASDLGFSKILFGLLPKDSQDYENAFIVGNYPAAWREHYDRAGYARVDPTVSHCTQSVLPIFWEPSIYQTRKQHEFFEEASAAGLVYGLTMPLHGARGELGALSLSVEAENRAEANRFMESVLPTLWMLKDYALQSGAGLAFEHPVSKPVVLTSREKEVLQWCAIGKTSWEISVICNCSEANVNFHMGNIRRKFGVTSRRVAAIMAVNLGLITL

In the case of `CCCc1cn(CC(=O)NC2CCOC2=O)nn1` (stereo not shown) [I-A], the “Activation [%] LasR” value (LasR [1]) is reported as 0%, the “Inhibition [%] LasR” value (LasR [2]) is reported as 55% and the “Activation [%] AbaR” value (AbaR [3]) is reported as 0%. The “Inhibition [%] AbaR” value (AbaR [4]) was 47%.
